# Test results from ChEMBL document CHEMBL1147076, “Antitumor activity of MLN8054, an orally active small-molecule inhibitor of Aurora A kinase” (Proc Natl Acad Sci U S A, 2007).
# pIC50: −log10 of the molar value. Activity calls are given as the source filed them. No cut-off for these calls is given here.
# How the values were obtained:
# [1] = target: Focal adhesion kinase 1 (Homo sapiens) (UniProt Q05397); test: Activity of human FAK kinase at 1 uM
# [2] = target: Tyrosine-protein kinase Fgr (Homo sapiens) (UniProt P09769); test: Activity of human FGR kinase at 1 uM
# Outline: (§1)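 Single-point kinase profiling: each kinase in a 226-kinase panel tested with compound at 1 μM and ATP at 10 μM in every assay, run by an external screening service.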
# [3] = target: Macrophage colony-stimulating factor 1 receptor (Homo sapiens) (UniProt P07333); test: Activity of human FMS kinase at 1 uM
# [4] = target: Homeodomain-interacting protein kinase 2 (Homo sapiens) (UniProt Q9H2X6); test: Activity of human HIPK2 kinase at 1 uM; outline: as §1
# [5] = target: Inhibitor of nuclear factor kappa-B kinase subunit alpha (Homo sapiens) (UniProt O15111); test: Activity of human IKKalpha kinase at 1 uM; outline: as §1
# [6] = target: LIM domain kinase 1 (Homo sapiens) (UniProt P53667); test: Activity of human LIMK1 kinase at 1 uM
# [7] = target: Tyrosine-protein kinase Lyn (Mus musculus) (UniProt P25911); test: Activity of mouse Lyn kinase at 1 uM
# Outline: (§2)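 Single-point screen in a 226-kinase panel run by an outside service. Test compound at 1 μM with ATP at 10 μM in every assay. Other assay conditions are not given.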
# [8] = target: Dual specificity mitogen-activated protein kinase kinase 1 (Homo sapiens) (UniProt Q02750); test: Activity of human MEK1 kinase at 1 uM
# [9] = target: Hepatocyte growth factor receptor (Homo sapiens) (UniProt P08581); test: Activity of human Met kinase at 1 uM; outline: as §1
# [10] = target: Serine/threonine-protein kinase 3 (Homo sapiens) (UniProt Q13188); test: Activity of human MST2 kinase at 1 uM
# [11] = target: Serine/threonine-protein kinase PAK 5 (Homo sapiens) (UniProt Q9P286); test: Activity of human PAK5 kinase at 1 uM; outline: as §2
# [12] = target: Serine/threonine-protein kinase pim-2 (Homo sapiens) (UniProt Q9P1W9); test: Activity of human Pim2 kinase at 1 uM; outline: as §2
# Serine/threonine-protein kinase pim-2 (Homo sapiens), sequence (Q9P1W9 whole entry, looked up): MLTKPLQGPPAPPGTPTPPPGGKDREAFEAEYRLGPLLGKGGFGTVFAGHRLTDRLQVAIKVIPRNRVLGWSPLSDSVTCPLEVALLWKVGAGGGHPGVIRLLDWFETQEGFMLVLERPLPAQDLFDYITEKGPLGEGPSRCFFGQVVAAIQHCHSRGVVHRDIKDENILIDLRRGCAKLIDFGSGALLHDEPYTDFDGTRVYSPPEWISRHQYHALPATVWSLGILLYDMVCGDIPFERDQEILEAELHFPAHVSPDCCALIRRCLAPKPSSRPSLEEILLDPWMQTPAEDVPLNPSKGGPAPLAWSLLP
# Bos taurus = species: Bos taurus; test: Activity of bovine PKA kinase at 1 uM
# [13] = target: RAC-beta serine/threonine-protein kinase (Homo sapiens) (UniProt P31751); test: Activity of human PKBbeta kinase at 1 uM; outline: as §2
# [14] = target: Protein kinase C epsilon type (Homo sapiens) (UniProt Q02156); test: Activity of human PKCepsilon kinase at 1 uM; outline: as §1
# [15] = target: Protein kinase C eta type (Homo sapiens) (UniProt P24723); test: Activity of human PKCeta kinase at 1 uM; outline: as §2
# [16] = target: Protein kinase C theta type (Homo sapiens) (UniProt Q04759); test: Activity of human PKCtheta kinase at 1 uM; outline: as §1
# [17] = target: cGMP-dependent protein kinase 1 (Homo sapiens) (UniProt Q13976); test: Activity of human PKG1-beta kinase at 1 uM; outline: as §1
# [18] = target: MAP kinase-activated protein kinase 5 (Homo sapiens) (UniProt Q8IW41); test: Activity of human PRAK kinase at 1 uM; outline: as §2
# [19] = target: Proto-oncogene tyrosine-protein kinase ROS (Homo sapiens) (UniProt P08922); test: Activity of human Ros kinase at 1 uM; outline: as §2
# [20] = target: Serine/threonine-protein kinase Sgk1 (Homo sapiens) (UniProt O00141); test: Activity of human SGK kinase at 1 uM; outline: as §2
# [21] = target: Tyrosine-protein kinase SYK (Homo sapiens) (UniProt P43405); test: Activity of human Syk kinase at 1 uM; outline: as §2
# [22] = target: Death-associated protein kinase 1 (Homo sapiens) (UniProt P53355); test: Activity of human DAPK1 kinase at 1 uM; outline: as §1
# [23] = target: Discoidin domain-containing receptor 2 (Homo sapiens) (UniProt Q16832); test: Activity of human DDR2 kinase at 1 uM
# [24] = target: Ephrin type-A receptor 1 (Homo sapiens) (UniProt P21709); test: Activity of human EphA1 kinase at 1 uM; outline: as §1
# Ephrin type-A receptor 1 (Homo sapiens), sequence (P21709 whole entry): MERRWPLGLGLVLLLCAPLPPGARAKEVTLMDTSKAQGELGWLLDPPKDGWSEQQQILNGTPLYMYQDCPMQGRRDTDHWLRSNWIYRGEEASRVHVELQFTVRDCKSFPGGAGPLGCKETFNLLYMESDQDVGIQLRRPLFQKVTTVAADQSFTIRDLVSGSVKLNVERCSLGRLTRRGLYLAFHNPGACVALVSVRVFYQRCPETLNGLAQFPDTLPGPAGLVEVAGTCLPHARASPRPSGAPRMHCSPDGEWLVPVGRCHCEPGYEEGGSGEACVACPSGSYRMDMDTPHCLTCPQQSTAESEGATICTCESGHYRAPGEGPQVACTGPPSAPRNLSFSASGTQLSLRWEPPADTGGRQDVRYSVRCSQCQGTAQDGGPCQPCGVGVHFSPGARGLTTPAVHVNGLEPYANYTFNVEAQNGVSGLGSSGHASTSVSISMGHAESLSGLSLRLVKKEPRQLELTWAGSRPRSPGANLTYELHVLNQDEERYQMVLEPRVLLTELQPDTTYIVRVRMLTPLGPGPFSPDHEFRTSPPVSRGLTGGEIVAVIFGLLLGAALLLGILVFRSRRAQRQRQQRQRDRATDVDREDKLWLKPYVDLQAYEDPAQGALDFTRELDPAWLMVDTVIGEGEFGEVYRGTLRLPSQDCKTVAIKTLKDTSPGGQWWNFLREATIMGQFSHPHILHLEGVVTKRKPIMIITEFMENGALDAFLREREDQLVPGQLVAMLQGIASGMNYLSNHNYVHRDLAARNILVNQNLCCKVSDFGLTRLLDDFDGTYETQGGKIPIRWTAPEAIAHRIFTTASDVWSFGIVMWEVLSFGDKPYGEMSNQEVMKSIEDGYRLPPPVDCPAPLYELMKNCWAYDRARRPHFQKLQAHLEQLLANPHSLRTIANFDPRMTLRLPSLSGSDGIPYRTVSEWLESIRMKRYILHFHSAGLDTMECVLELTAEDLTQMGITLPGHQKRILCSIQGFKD
# [25] = target: Mitogen-activated protein kinase 10 (Homo sapiens) (UniProt P53779); test: Activity of human JNK3 kinase at 1 uM; outline: as §1
# [26] = target: BDNF/NT-3 growth factors receptor (Homo sapiens) (UniProt Q16620); test: Activity of human TrkB kinase at 1 uM
# Outline: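 Single-concentration screen across a 226-kinase panel run by an outside provider; test compound at 1 μM with 10 μM ATP in every assay. Other conditions not detailed.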
# [27] = target: ALK tyrosine kinase receptor (Homo sapiens) (UniProt Q9UM73); test: Activity of human ALK kinase at 1 uM
# ALK tyrosine kinase receptor (Homo sapiens), sequence (Q9UM73 19-1620 limits assumed): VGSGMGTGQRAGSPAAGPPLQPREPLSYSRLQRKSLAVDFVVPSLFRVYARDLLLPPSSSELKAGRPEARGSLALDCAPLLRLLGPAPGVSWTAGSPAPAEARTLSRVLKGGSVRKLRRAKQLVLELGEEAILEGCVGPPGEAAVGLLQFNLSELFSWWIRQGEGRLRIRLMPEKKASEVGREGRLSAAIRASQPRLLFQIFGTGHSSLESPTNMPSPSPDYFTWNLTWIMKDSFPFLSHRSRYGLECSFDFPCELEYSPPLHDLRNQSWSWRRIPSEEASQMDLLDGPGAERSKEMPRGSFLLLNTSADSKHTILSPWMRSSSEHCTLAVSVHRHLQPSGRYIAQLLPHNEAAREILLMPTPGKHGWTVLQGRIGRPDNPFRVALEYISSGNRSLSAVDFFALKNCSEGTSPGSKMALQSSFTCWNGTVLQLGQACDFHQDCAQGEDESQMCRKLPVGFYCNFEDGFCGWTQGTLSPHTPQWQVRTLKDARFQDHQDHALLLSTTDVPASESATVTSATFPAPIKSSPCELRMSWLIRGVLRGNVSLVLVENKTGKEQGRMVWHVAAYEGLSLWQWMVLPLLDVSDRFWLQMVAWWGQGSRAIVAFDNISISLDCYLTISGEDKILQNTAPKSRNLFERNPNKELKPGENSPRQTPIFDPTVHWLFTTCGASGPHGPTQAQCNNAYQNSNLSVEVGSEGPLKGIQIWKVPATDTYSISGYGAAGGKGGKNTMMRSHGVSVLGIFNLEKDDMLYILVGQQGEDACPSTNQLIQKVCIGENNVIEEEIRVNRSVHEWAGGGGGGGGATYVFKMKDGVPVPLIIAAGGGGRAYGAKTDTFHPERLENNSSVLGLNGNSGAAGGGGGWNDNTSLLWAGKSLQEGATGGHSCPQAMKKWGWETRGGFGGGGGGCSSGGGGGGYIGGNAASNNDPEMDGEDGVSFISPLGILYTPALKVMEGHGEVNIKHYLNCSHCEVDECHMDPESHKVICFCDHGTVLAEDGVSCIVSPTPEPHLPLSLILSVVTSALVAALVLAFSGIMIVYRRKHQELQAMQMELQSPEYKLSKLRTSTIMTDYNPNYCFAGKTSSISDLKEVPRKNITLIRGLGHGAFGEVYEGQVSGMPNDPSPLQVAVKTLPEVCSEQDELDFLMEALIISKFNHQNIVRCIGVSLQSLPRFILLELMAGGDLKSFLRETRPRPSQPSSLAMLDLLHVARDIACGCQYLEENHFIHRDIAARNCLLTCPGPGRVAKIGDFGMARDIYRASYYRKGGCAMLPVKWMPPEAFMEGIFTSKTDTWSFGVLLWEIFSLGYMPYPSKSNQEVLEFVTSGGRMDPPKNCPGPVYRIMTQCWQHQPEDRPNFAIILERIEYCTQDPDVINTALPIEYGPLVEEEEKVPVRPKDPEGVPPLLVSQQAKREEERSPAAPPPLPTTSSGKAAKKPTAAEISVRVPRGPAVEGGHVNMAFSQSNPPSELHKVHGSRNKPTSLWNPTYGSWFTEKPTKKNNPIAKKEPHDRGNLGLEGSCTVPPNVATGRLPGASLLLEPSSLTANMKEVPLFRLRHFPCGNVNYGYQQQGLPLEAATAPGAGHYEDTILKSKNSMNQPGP
# [28] = target: Protein-tyrosine kinase 6 (Homo sapiens) (UniProt Q13882); test: Activity of human BRK kinase at 1 uM
# [29] = target: Tyrosine-protein kinase BTK (Homo sapiens) (UniProt Q06187); test: Activity of human BTK kinase at 1 uM
# Tyrosine-protein kinase BTK (Homo sapiens), sequence (Q06187 whole entry): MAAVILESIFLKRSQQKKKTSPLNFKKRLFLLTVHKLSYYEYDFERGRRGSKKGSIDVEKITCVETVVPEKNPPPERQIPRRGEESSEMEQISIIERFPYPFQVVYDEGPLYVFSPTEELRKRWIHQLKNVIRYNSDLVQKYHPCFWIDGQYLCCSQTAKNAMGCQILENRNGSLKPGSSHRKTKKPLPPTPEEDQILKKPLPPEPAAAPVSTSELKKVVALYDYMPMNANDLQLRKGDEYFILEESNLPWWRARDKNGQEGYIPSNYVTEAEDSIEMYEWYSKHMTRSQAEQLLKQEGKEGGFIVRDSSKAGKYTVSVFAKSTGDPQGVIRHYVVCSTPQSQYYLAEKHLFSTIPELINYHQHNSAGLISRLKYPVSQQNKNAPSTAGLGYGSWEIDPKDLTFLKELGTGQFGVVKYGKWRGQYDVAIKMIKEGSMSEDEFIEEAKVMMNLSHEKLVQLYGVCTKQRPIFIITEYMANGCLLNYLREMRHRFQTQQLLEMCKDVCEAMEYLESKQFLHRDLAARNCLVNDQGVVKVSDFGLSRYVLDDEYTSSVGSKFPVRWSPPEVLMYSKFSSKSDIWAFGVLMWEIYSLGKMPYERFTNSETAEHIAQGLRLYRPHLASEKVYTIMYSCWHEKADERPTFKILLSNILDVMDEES
# Homo sapiens [30] = species: Homo sapiens; test: Activity of human CaMK1 kinase at 1 uM
# [31] = target: Cyclin-dependent kinase 2/cyclin A (Homo sapiens) (UniProt P24941+P20248+P78396); test: Activity of human CDK2/cyclin A kinase at 1 uM; type: protein-complex assay
# [32] = target: CDK3/Cyclin E (Homo sapiens) (UniProt P24864+Q00526); test: Activity of human CDK3/cyclin E kinase at 1 uM; type: protein-complex assay; outline: as §1
# [33] = target: Casein kinase I isoform gamma-3 (Homo sapiens) (UniProt Q9Y6M4); test: Activity of human CK1gamma3 kinase at 1 uM; outline: as §1
# Casein kinase I isoform gamma-3 (Homo sapiens), sequence (Q9Y6M4 whole entry, looked up, canonical isoform): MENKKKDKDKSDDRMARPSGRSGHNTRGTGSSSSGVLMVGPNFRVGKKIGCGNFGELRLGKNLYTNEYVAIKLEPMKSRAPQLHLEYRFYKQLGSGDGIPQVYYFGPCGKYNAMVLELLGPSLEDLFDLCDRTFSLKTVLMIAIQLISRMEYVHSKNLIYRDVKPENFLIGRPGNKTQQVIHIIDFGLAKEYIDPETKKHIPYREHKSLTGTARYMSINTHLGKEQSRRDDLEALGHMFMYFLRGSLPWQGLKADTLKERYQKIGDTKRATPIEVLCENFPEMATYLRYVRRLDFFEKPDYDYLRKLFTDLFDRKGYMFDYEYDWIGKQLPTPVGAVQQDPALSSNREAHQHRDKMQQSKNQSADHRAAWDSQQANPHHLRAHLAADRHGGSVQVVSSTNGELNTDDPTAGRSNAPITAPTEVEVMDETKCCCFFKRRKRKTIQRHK
# [34] = target: Casein kinase I homolog 1 (Saccharomyces cerevisiae S288c) (UniProt P23291); test: Activity of Saccharomyces cerevisiae CK1 kinase at 1 uM
# Homo sapiens [35] = species: Homo sapiens; test: Activity of human CK2 kinase at 1 uM
# PC-3 [36] = test: Induction of apoptosis in human PC3 cells assessed as PARP cleavage at 0.25 uM after 48 hrs by Western blot method; type: functional, cell-based
# DLD-1 = test: Antiproliferative activity against human DLD1 cells after 96 hrs by BrdU cell proliferation ELISA; type: functional, cell-based; details: DLD-1, 96 h
# Outline: (§3)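 BrdU incorporation proliferation assay on cultured human tumor lines; IC50 values derived from growth inhibition.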
# Calu-6 = test: Antiproliferative activity against human Calu6 cells after 96 hrs by BrdU cell proliferation ELISA; type: functional, cell-based; details: Calu-6, 96 h; outline: as §3
# SK-OV-3 = test: Antiproliferative activity against human SKOV3 cells after 96 hrs by BrdU cell proliferation ELISA; type: functional, cell-based; details: SK-OV-3, 96 h
# PC-3 [37] = test: Cell cycle arrest in human PC3 cells by accumulation at G2/M phase at 1 uM after 24 hrs by flow cytometry relative to control; type: functional
# Outline: (§4)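 DNA content profiles by flow cytometry of PC-3 prostate tumor cells exposed to drug diluted in DMSO for 24 or 48 h. Phase distribution was compared with DMSO-treated control cells.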
# PC-3 [38] = test: Cell cycle arrest in human PC3 cells by accumulation at G1 phase at 4 uM after 24 hrs by flow cytometry relative to control; type: functional; outline: as §4
# PC-3 [39] = test: Cell cycle arrest in human PC3 cells by accumulation at G1 phase at 1 uM after 48 hrs by flow cytometry relative to control; type: functional; outline: as §4
# Focal adhesion kinase 1 (Homo sapiens), sequence (Q05397 2-1052 limits assumed): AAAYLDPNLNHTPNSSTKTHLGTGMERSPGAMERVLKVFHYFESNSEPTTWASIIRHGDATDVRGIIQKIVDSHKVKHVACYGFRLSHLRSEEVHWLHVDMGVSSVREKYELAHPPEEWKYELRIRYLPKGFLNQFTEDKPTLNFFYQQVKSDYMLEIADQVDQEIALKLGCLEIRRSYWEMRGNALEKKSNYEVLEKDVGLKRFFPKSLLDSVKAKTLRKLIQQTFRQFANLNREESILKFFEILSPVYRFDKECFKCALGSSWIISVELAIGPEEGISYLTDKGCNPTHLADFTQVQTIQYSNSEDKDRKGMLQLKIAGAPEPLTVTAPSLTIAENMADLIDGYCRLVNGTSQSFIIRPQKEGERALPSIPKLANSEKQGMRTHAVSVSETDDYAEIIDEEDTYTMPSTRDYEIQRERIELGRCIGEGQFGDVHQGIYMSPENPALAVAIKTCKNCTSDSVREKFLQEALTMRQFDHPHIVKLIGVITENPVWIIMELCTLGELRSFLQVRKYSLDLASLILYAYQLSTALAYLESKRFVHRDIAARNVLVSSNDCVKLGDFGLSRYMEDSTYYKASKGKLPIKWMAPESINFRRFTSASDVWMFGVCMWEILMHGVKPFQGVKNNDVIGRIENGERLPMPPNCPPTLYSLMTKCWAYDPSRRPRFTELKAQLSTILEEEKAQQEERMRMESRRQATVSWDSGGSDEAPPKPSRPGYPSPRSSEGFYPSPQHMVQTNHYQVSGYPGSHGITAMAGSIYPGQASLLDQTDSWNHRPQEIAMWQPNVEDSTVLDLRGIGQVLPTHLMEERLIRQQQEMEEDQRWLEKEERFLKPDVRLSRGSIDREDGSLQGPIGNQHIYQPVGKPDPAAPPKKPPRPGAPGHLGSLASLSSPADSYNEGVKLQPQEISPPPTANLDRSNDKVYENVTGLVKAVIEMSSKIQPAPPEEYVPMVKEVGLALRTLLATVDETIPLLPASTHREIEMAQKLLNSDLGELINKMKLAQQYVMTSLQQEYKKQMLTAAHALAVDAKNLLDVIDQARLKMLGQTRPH
compound,measurement,setting,value
O=C(O)c1ccc(Nc2ncc3c(n2)-c2ccc(Cl)cc2C(c2c(F)cccc2F)=NC3)cc1 [MLN-8054],Activity,[1],110%
same,Activity,[2],36%
same,Activity,[3],95%
same,Activity,[4],112%
same,Activity,[5],114%
same,Activity,[6],110%
same,Activity,[7],52%
same,Activity,[8],110%
same,Activity,[9],140%
same,Activity,[10],100%
same,Activity,[11],100%
same,Activity,[12],101%
same,Activity,Bos taurus,86%
same,Activity,[13],104%
same,Activity,[14],123%
same,Activity,[15],120%
same,Activity,[16],112%
same,Activity,[17],109%
same,Activity,[18],110%
same,Activity,[19],88%
same,Activity,[20],99%
same,Activity,[21],99%
same,Activity,[22],114%
same,Activity,[23],87%
same,Activity,[24],29%
same,Activity,[25],125%
same,Activity,[26],112%
same,Activity,[27],95%
same,Activity,[28],104%
same,Activity,[29],90%
same,Activity,Homo sapiens [30],98%
same,Activity,[31],96%
same,Activity,[32],105%
same,Activity,[33],113%
same,Activity,[34],115%
same,Activity,Homo sapiens [35],108%
same,Activity,PC-3 [36],Active
same,pIC50,DLD-1,5.84
same,pIC50,Calu-6,6.66
same,pIC50,SK-OV-3,6.28
same,Activity,PC-3 [37],45.4%
same,Activity,PC-3 [38],23%
same,Activity,PC-3 [39],23%
